Measurements: ChEMBL document CHEMBL1130231, “Betidamino acid scan of the GnRH antagonist acyline” (J Med Chem, 1997)
Activity calls are given as the source filed them. No cut-off for these calls is given here.

Experiments:
Rattus norvegicus [1] = experiment: Ratio of ovulated rats to total number of rats determined in a anti-ovulatory assay by administering 5 microg of compound; 0/8; format: functional, organism-based
Rattus norvegicus [2] = experiment: Ratio of ovulated rats to total number of rats determined in a anti-ovulatory assay by administering 2.5 microg of compound; 0/8; format: functional, organism-based
Rattus norvegicus [3] = experiment: Ratio of ovulated rats to total number of rats determined in a anti-ovulatory assay by administering 1 microg of compound; 8/8; format: functional, organism-based
Rattus norvegicus [4] = experiment: Ratio of ovulated rats to total number of rats determined in a anti-ovulatory assay by administering 250 microg of compound; 6/8; format: functional, organism-based
[5] = biological target: T1, Gonadotropin-releasing hormone receptor (Rattus norvegicus, UniProt P30969); experiment: Inhibition of binding of radiolabeled histrelin to Gonadotropin-releasing hormone receptor (GnRHr) in rat pituitary gland membranes; format: cell membranes, Membrane
T1 sequence (P30969 whole entry): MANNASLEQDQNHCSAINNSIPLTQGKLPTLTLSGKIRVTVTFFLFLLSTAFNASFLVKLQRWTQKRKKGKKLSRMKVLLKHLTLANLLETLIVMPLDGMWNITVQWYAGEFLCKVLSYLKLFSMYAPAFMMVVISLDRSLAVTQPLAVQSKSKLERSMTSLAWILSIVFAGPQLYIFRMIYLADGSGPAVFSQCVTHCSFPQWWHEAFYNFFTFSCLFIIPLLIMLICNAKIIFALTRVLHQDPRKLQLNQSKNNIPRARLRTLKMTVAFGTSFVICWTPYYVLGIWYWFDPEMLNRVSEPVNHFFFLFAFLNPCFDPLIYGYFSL
Summary of the method: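 Rat anterior pituitary membranes (male and female glands equal numbers), homogenized in 0.32 M sucrose/aprotinin, 4000g pellet, diluted 15-fold in 10 mM Hepes, 0.2% BSA, pH 7.6. Filtration onto PEI-treated glass filters, scintillation counting. IC50 in nM, duplicate, n = 1.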

Rattus norvegicus [6] = experiment: Ratio of ovulated rats to total number of rats determined in a anti-ovulatory assay by administering 2.5 microg of compound; 2/8; format: functional, organism-based
Rattus norvegicus [7] = experiment: Ratio of ovulated rats to total number of rats determined in a anti-ovulatory assay by administering 10 microg of compound; 0/8; format: functional, organism-based

Row | Compound | IC50 [5] [nM] | further results
1 | CC(=O)Nc1ccc(C[C@H](NC(=O)[C@@H](NC=O)NC(=O)[C@@H](Cc2cccnc2)NC(=O)[C@@H](Cc2ccc(Cl)cc2)NC(=O)[C@@H](Cc2ccc3ccccc3c2)NC(C)=O)C(=O)N[C@H](Cc2ccc(NC(C)=O)cc2)C(=O)N[C@@H](CC(C)C)C(=O)N[C@@H](CCCCNC(C)C)C(=O)N2CCC[C@@H]2C(=O)N[C@H](C)C(N)=O)cc1 (single isomer, unassigned) |  | ov. rat/total (Rattus norvegicus [1]): Active
2 | CC(=O)Nc1ccc(C[C@H](NC(=O)[C@H](CO)NC(=O)[C@@H](Cc2cccnc2)NC(=O)[C@@H](Cc2ccc(Cl)cc2)NC(=O)[C@@H](Cc2ccc3ccccc3c2)NC(C)=O)C(=O)N[C@H](Cc2ccc(NC(C)=O)cc2)C(=O)N[C@@H](CC(C)C)C(=O)N[C@@H](CCCCNC(C)C)C(=O)N2CCC[C@@H]2C(=O)N[C@@H](C)C(N)=O)cc1 |  | ov. rat/total (Rattus norvegicus [2]): Active; ov. rat/total (Rattus norvegicus [3]): inactive
3 | CC(=O)Nc1ccc(C[C@H](NC(=O)[C@H](CO)NC(=O)[C@@H](Cc2cccnc2)NC(=O)[C@H](NC(=O)c2c[nH]nc2N)NC(=O)[C@@H](Cc2ccc3ccccc3c2)NC(C)=O)C(=O)N[C@H](Cc2ccc(NC(C)=O)cc2)C(=O)N[C@@H](CC(C)C)C(=O)N[C@@H](CCCCNC(C)C)C(=O)N2CCC[C@@H]2C(=O)N[C@H](C)C(N)=O)cc1 |  | ov. rat/total (Rattus norvegicus [4]): inactive
4 | CC(=O)Nc1ccc(C[C@H](NC(=O)[C@H](CO)NC(=O)[C@@H](Cc2cccnc2)NC(=O)[C@@H](Cc2ccc(Cl)cc2)NC(=O)[C@@H](Cc2ccc3ccccc3c2)NC(C)=O)C(=O)N[C@@H](C(=O)N[C@@H](CC(C)C)C(=O)N[C@@H](CCCCNC(C)C)C(=O)N2CCC[C@@H]2C(=O)N[C@H](C)C(N)=O)N(C)C(=O)c2ccc(NC(C)=O)cc2)cc1 (mixture of isomers) |  | ov. rat/total (Rattus norvegicus [6]): Partially active
5 | CC(=O)Nc1ccc(C[C@H](NC(=O)[C@H](CO)NC(=O)[C@@H](Cc2cccnc2)NC(=O)[C@H](NC(=O)c2cn[nH]c2N)NC(=O)[C@@H](Cc2ccc3ccccc3c2)NC(C)=O)C(=O)N[C@H](Cc2ccc(NC(C)=O)cc2)C(=O)N[C@@H](CC(C)C)C(=O)N[C@@H](CCCCNC(C)C)C(=O)N2CCC[C@H]2C(=O)N[C@H](C)C(N)=O)cc1 | 2500 | 
6 | CC(=O)Nc1ccc(C[C@H](NC(=O)[C@H](CO)NC(=O)[C@@H](Cc2cccnc2)NC(=O)[C@@H](NC(=O)[C@@H](Cc2ccc3ccccc3c2)NC(C)=O)N(C)C(=O)c2ccc(Cl)cc2)C(=O)N[C@H](Cc2ccc(NC(C)=O)cc2)C(=O)N[C@@H](CC(C)C)C(=O)N[C@@H](CCCCNC(C)C)C(=O)N2CCC[C@@H]2C(=O)N[C@H](C)C(N)=O)cc1 (mixture of isomers) |  | ov. rat/total (Rattus norvegicus [4]): inactive
7 | CC(=O)Nc1ccc(C[C@H](NC(=O)[C@H](CO)NC(=O)[C@@H](NC(=O)c2ccncc2)NC(=O)[C@@H](Cc2ccc(Cl)cc2)NC(=O)[C@@H](Cc2ccc3ccccc3c2)NC(C)=O)C(=O)N[C@H](Cc2ccc(NC(C)=O)cc2)C(=O)N[C@@H](CC(C)C)C(=O)N[C@@H](CCCCNC(C)C)C(=O)N2CCC[C@@H]2C(=O)N[C@H](C)C(N)=O)cc1 (single isomer, unassigned) |  | ov. rat/total (Rattus norvegicus [6]): Partially active; ov. rat/total (Rattus norvegicus [7]): Active
8 | CN[C@@H](NC(=O)[C@H]1CCCN1C(=O)[C@H](CCCCNC(C)C)NC(=O)[C@H](CC(C)C)NC(=O)[C@@H](Cc1ccc(NC(C)=O)cc1)NC(=O)[C@H](Cc1ccc(NC(C)=O)cc1)NC(=O)[C@H](CO)NC(=O)[C@@H](Cc1cccnc1)NC(=O)[C@@H](Cc1ccc(Cl)cc1)NC(=O)[C@@H](Cc1ccc2ccccc2c1)NC(C)=O)C(N)=O |  | ov. rat/total (Rattus norvegicus [2]): Active; ov. rat/total (Rattus norvegicus [3]): inactive

Continued, in another order:

Row | IC50 [5] [nM] | Compound | further results
9 | 0.64 | CC(=O)Nc1ccc(C[C@H](NC(=O)[C@H](CO)NC(=O)[C@@H](Cc2cccnc2)NC(=O)[C@@H](Cc2ccc(Cl)cc2)NC(=O)[C@H](Cc2ccc3ccccc3c2)NC(C)=O)C(=O)N[C@H](Cc2ccc(NC(C)=O)cc2)C(=O)N[C@@H](CC(C)C)C(=O)N[C@@H](CCCCNC(C)C)C(=O)N2CCC[C@H]2C(=O)N[C@H](C)C(N)=O)cc1 | 
10 | 280 | CC(=O)Nc1ccc(C[C@H](NC(=O)[C@H](CO)NC(=O)[C@@H](Cc2cccnc2)NC(=O)[C@@H](NC(=O)[C@@H](Cc2ccc3ccccc3c2)NC(C)=O)N(C)C(=O)c2ccc(Cl)cc2)C(=O)N[C@H](Cc2ccc(NC(C)=O)cc2)C(=O)N[C@@H](CC(C)C)C(=O)N[C@@H](CCCCNC(C)C)C(=O)N2CCC[C@H]2C(=O)N[C@H](C)C(N)=O)cc1 (mixture of isomers) | 
11 | 0.76 | CC(=O)Nc1ccc(C[C@H](NC(=O)[C@H](CO)NC(=O)[C@H](NC(=O)c2cccnc2)NC(=O)[C@@H](Cc2ccc(Cl)cc2)NC(=O)[C@@H](Cc2ccc3ccccc3c2)NC(C)=O)C(=O)N[C@H](Cc2ccc(NC(C)=O)cc2)C(=O)N[C@@H](CC(C)C)C(=O)N[C@@H](CCCCNC(C)C)C(=O)N2CCC[C@H]2C(=O)N[C@H](C)C(N)=O)cc1 | 
12 | 0.056 | CC(=O)Nc1ccc(C[C@H](NC(=O)[C@@H](NC(=O)CO)NC(=O)[C@@H](Cc2cccnc2)NC(=O)[C@@H](Cc2ccc(Cl)cc2)NC(=O)[C@@H](Cc2ccc3ccccc3c2)NC(C)=O)C(=O)N[C@H](Cc2ccc(NC(C)=O)cc2)C(=O)N[C@@H](CC(C)C)C(=O)N[C@@H](CCCCNC(C)C)C(=O)N2CCC[C@H]2C(=O)N[C@H](C)C(N)=O)cc1 (single isomer, unassigned) | 
13 | 0.88 | CC(=O)Nc1ccc(C[C@H](NC(=O)[C@H](CO)NC(=O)[C@@H](Cc2cccnc2)NC(=O)[C@@H](Cc2ccc(Cl)cc2)NC(=O)[C@H](NC(C)=O)NC(=O)c2ccc3ccccc3c2)C(=O)N[C@H](Cc2ccc(NC(C)=O)cc2)C(=O)N[C@@H](CC(C)C)C(=O)N[C@@H](CCCCNC(C)C)C(=O)N2CCC[C@H]2C(=O)N[C@H](C)C(N)=O)cc1 | 
14 | 0.3 | CC(=O)Nc1ccc(C[C@H](NC(=O)[C@H](NC(=O)CO)NC(=O)[C@@H](Cc2cccnc2)NC(=O)[C@@H](Cc2ccc(Cl)cc2)NC(=O)[C@@H](Cc2ccc3ccccc3c2)NC(C)=O)C(=O)N[C@H](Cc2ccc(NC(C)=O)cc2)C(=O)N[C@@H](CC(C)C)C(=O)N[C@@H](CCCCNC(C)C)C(=O)N2CCC[C@H]2C(=O)N[C@H](C)C(N)=O)cc1 (single isomer, unassigned) | 
15 | 1.7 | CC(=O)Nc1ccc(C[C@H](NC(=O)[C@H](CO)NC(=O)[C@@H](Cc2cccnc2)NC(=O)[C@@H](Cc2ccc(Cl)cc2)NC(=O)[C@@H](Cc2ccc3ccccc3c2)NC(C)=O)C(=O)N[C@H](Cc2ccc(NC(C)=O)cc2)C(=O)N[C@H](C(=O)N[C@@H](CCCCNC(C)C)C(=O)N2CCC[C@H]2C(=O)N[C@H](C)C(N)=O)N(C)C(C)=O)cc1 | 
16 | 0.23 | CC(=O)Nc1ccc(C[C@H](NC(=O)[C@H](CO)NC(=O)[C@H](Cc2cccnc2)NC(=O)[C@@H](Cc2ccc(Cl)cc2)NC(=O)[C@@H](Cc2ccc3ccccc3c2)NC(C)=O)C(=O)N[C@H](Cc2ccc(NC(C)=O)cc2)C(=O)N[C@@H](CC(C)C)C(=O)N[C@@H](CCCCNC(C)C)C(=O)N2CCC[C@H]2C(=O)N[C@H](C)C(N)=O)cc1 | 
17 | 0.5 | CC(=O)Nc1ccc(C[C@H](NC(=O)[C@H](CO)NC(=O)[C@@H](Cc2cccnc2)NC(=O)[C@@H](Cc2ccc(Cl)cc2)NC(=O)[C@@H](Cc2ccc3ccccc3c2)NC(C)=O)C(=O)N[C@H](Cc2ccc(NC(C)=O)cc2)C(=O)N[C@@H](CC(C)C)C(=O)N[C@H](C(=O)N2CCC[C@H]2C(=O)N[C@H](C)C(N)=O)N(C)C(=O)CCNC(C)C)cc1 (single isomer, unassigned) | 
